We go through one compound from paper PMC4838516 (ChemMedChem, 2016).

Where two headings read alike, the source gives them in different places.

By IC50 is commonly meant the concentration at which inhibition is half-maximal.

The target of one assay is KSHV Pr (Human herpesvirus 8 type P, UniProt Q2HRB6). Kind of assay: Dose-response kinetic assay of KSHV Pr with fluorogenic P6R substrate. The format is biochemical. To be noted: read-out: KSHV Pr IC50. Put shortly:
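Manual kinetic dose-response assay on KSHV Pr with the P6R substrate Ac-Pro-Val-Tyr-tBG-Leu-Gln-Ala-(rhodamine110)-dPro, read in a plate reader at ex/em 485/530 nm. IC50 was taken from dose-response curves of enzymatic activity; reported values are means.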

For a further assay, the target named is HCMV Pr (Human cytomegalovirus, UniProt P16753). Kind of assay: Dose-response kinetic assay of HCMV Pr with ACC tetrapeptide substrate. The following applies: read-out: HCMV Pr IC50; --- = No quantifiable inhibition. The assay is classed as biochemical. In outline: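 Manual kinetic fluorescence assay on HCMV Pr using the tetrapeptide Ac-tBG-tBG-Asn(NMe2)-Ala carrying an ACC fluorophore, with ex/em 380/460 nm. Activity was followed over a dilution series of test compound to determine the IC50.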
HCMV Pr, sequence (P16753 1-256): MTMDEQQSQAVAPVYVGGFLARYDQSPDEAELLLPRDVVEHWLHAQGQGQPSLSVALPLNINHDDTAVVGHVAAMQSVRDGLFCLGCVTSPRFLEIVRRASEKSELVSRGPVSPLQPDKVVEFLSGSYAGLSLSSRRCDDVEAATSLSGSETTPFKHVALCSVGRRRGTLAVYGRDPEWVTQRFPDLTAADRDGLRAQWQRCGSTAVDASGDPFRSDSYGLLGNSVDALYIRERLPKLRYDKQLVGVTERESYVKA

KSHV Pr, sequence (Q2HRB6 1-230): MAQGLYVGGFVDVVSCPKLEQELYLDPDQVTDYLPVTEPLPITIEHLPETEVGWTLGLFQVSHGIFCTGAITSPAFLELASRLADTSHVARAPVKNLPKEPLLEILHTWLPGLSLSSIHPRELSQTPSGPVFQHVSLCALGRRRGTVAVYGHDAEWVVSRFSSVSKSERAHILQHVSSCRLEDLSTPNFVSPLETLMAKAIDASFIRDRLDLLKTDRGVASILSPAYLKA

With `Nc1nc(-c2ccccc2)cs1` [Fragment 20], the IC50 is greater than 1000 µM on KSHV Pr, greater than 500 µM on KSHV Pr (P6R rhodamine110 substrate) and greater than 500 µM on HCMV Pr.
